Many of the other results were omitted from the sample, so hits are more common in it than they were.
HCT116 PTEN-null = growth suppressors of cells with PTEN tumor suppressor deletion; HCT116 PTEN-null viability, CellTiter-Glo, 60 h; hits give low values; viability, % at 10 µM; hit rate 1.2% among 140,000; AID 827;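 active = viability at or below a set limit, 4 SD under the median of all tested compounds, cut at about 3.7% in these data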;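 also: PTEN knockout HCT116 line with beta catenin targeted HCT116 as companion control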
bCat KO growth = beta-catenin-lacking colon tumor cell growth suppression | hit rate 1.5% among 140,000 | HCT116 beta-catenin knockout viability, CellTiter-Glo, 60 h; hits give low values | AID 818 | viability, % at 10 µM;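 active = viability at or under a set limit, the compound median less 4 SD, cut at about 6% in these data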;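 also: 0% = Hyamine 1622 control at 20 µM and 100% = untreated cell control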
H69AR growth 86K = growth inhibitors of human H69AR lung tumor cells | H69AR lung tumor viability, ATP luminescence, 72 h; hits give low values | viability, % at 10 µM | hit rate 6% among 85,000;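 active = viability at or below 40%; inactive = viability above 40%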;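 also: multidrug resistant small cell line overexpressing MRP-1 efflux transporter; 100% = mean luminescence of untreated control wells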
HUVEC prolif 384 = blocks proliferation of human endothelial cells; HUVEC proliferation, CellTiter-Glo luminescence, 72 h; hits give low values; viability, % at 10 µM (by protocol); hit rate 1.1% among 86,000; AID 648;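 active = viability at or below 30%; inactive = viability above 30%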;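 also: 100% = median luminescence of DMSO-only cell control wells on each plate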
Lung fibro prol = blocks proliferation of human lung fibroblasts. LL 47 human lung fibroblast viability, ATP luminescence; hits give low values. viability, % at 10 µM. hit rate 1.1% among 85,000;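 active = viability at or below 50% in the single dose screen; inactive = viability above 50%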;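 also: compound exposure lasted 72 h before the ATP readout; 100% = median luminescence of untreated cell-only wells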
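Signal: luminescent ATP detection, CellTiter-Glo; assay system: LL 47 human lung fibroblasts; input: 1,150 cells/well; incubation: overnight cell rest, 72 h compound treatment at 37 °C; measure: % viability versus median cells-only luminescence; medium: IMEM growth medium with 15% fetal bovine serum; dosing: compound addition at 0.1% DMSO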
* hit, by the source's call.

`COc1ccc(OC)c(NC(=O)CN2C(=O)NC3(CCOc4ccccc43)C2=O)c1` (centres undefined) gave HCT116 PTEN-null 95 and bCat KO growth 94.
Screening CC(C)CNC(=O)c1cccc(NC(=O)c2ccc(Cl)c([N+](=O)[O-])c2)c1 returned HCT116 PTEN-null 77 and bCat KO growth 68.
For Cc1cc(C)c2c(N)c3cccc(C)c3nc2n1 the results were HCT116 PTEN-null 2.5* and bCat KO growth 2.5*.
`Cc1ccccc1OCc1nnc(SCC(=O)Nc2ccc3c(c2)oc2ccccc23)n1C` gave HCT116 PTEN-null 98, bCat KO growth 92, H69AR growth 86K 21*, HUVEC prolif 384 60 and Lung fibro prol 61.
For CCc1c(C(=O)Nc2ccc(OC)cc2)[nH]c(C)c1C(C)=O the results were HCT116 PTEN-null 65, bCat KO growth 60, H69AR growth 86K 26*, HUVEC prolif 384 85 and Lung fibro prol 92.
`COc1ccc(NC(=O)Cn2ncc(Cl)c(Cl)c2=O)cc1S(=O)(=O)N1CCOCC1` gave HCT116 PTEN-null 0.6* and bCat KO growth 0.9*.
For CCC1CCCCN1S(=O)(=O)c1ccc(C(=O)Nc2nnc(-c3ccccc3Cl)o2)cc1 (centres undefined) the results were HCT116 PTEN-null 16, bCat KO growth 16, H69AR growth 86K 20*, HUVEC prolif 384 57 and Lung fibro prol 64.
CCOC(=O)N1CCc2c(sc3c2C(=O)NC(c2ccccc2)N3)C1 (centres undefined) was read as HCT116 PTEN-null 66, bCat KO growth 84, H69AR growth 86K 32*, HUVEC prolif 384 56 and Lung fibro prol 61.
`CCN(CC)CCNc1ccc(CO)c2sc3ccccc3c(=O)c12` gave HCT116 PTEN-null 1.9* and bCat KO growth 1.9*.
For COc1ccc2c(c1OC)C(=O)N1c3ccccc3N=C(c3ccc([N+](=O)[O-])cc3)CC21 (centres undefined) the results were HCT116 PTEN-null 38 and bCat KO growth 47.
`Cc1cn([C@H]2C[C@H](N=[N+]=[N-])[C@@H](CO)O2)c(=O)[nH]c1=O` gave HCT116 PTEN-null 87, bCat KO growth 83, H69AR growth 86K 91, HUVEC prolif 384 110 and Lung fibro prol 100.
`CCOC(=O)C(=O)Nc1nnc(CCc2ccccc2)s1` gave HCT116 PTEN-null 97, bCat KO growth 88, H69AR growth 86K 97, HUVEC prolif 384 101 and Lung fibro prol 102.
For Cc1ccc(NC(=O)N2N=C(c3ccc(F)cc3)CC2c2ccc(F)cc2)cc1 (centres undefined) the results were HCT116 PTEN-null 69 and bCat KO growth 82.
For O=C(/C=C/c1ccccc1)c1ccccn1 the results were HCT116 PTEN-null 4 and bCat KO growth 5.7*.
For Cc1ccc(NS(=O)(=O)c2ccc(Cl)c(NC(=S)NC(=O)C3CCCCC3)c2)cc1Cl the results were HCT116 PTEN-null 11 and bCat KO growth 39.
For Cc1cc(OCCOCCNC(C)C)cc(C)c1Cl the results were HCT116 PTEN-null 17, bCat KO growth 5.6*, H69AR growth 86K 28*, HUVEC prolif 384 81 and Lung fibro prol 90.
`COc1ccc(-c2c3c(=O)n(C)c(=O)n(C)c3cn2C2CCCCC2)cc1` gave HCT116 PTEN-null 51, bCat KO growth 37, H69AR growth 86K 20*, HUVEC prolif 384 86 and Lung fibro prol 84.
For Cc1ccc(-c2noc(C3CCN(S(=O)(=O)c4ccc5c(c4)OCCO5)CC3)n2)o1 the results were HCT116 PTEN-null 92, bCat KO growth 68, H69AR growth 86K 40*, HUVEC prolif 384 104 and Lung fibro prol 109.
Screening COc1cc(C)c(CNc2cccc(C)c2)cc1C returned HCT116 PTEN-null 89, bCat KO growth 102, H69AR growth 86K 113, HUVEC prolif 384 104 and Lung fibro prol 101.
Screening NC(=S)N/N=C\c1ccc(-c2cccc(Cl)c2Cl)o1 returned HCT116 PTEN-null 63, bCat KO growth 55, H69AR growth 86K 45, HUVEC prolif 384 22* and Lung fibro prol 68.
COc1ccc(-c2nc3oc4cc(OC)ccc4c(=O)c3c(=O)n2Cc2ccco2)cc1 was read as HCT116 PTEN-null 80, bCat KO growth 87, H69AR growth 86K 3.8*, HUVEC prolif 384 102 and Lung fibro prol 100.
For O=C(O)CCC(=O)Nc1ccc(Sc2ccc([N+](=O)[O-])cc2)cc1 the results were HCT116 PTEN-null 95 and bCat KO growth 106.
`COc1ccc(-c2noc(CN(C(=O)c3cccs3)C(C)C)n2)cc1` gave HCT116 PTEN-null 90, bCat KO growth 92, H69AR growth 86K 91, HUVEC prolif 384 109 and Lung fibro prol 96.

Screens from PubChem.
